{"source": "ChEMBL document CHEMBL1833817", "about": "“Synthesis and cytotoxicity of 8-cyano-3-substitutedalkyl-5-methyl-4-methylene-7-methoxy-3,4-dihydropyrido[4,3-d]pyrimidines” (Bioorg Med Chem Lett, 2011)", "assay_type_in_all_cases": "functional, cell-based", "key": {"[1]": {"experiment": "Cytotoxicity against human CNE2 cells after 3 days by MTT assay", "conditions": "CNE-2, 72 h", "in_short": "(§1)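 Exponential-phase cells seeded at 5 × 10⁴–1 × 10⁵ cells/mL in fresh medium, grown overnight, then treated with compounds dissolved in DMSO at selected concentrations for 3 days. MTT in PBS (10 mg/mL stock) added for 3 h. Formazan dissolved in DMSO and read at 540 nm, with PBS lacking MTT as blank. Inhibition rate taken from averaged OD; IC50 = concentration giving 50% growth inhibition. Coefficients of variation <10%.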"}, "KB": {"test_system": "KB", "experiment": "Cytotoxicity against human KB cells after 3 days by MTT assay", "conditions": "72 h", "in_short": "as §1"}, "MGC-803": {"test_system": "MGC-803", "experiment": "Cytotoxicity against human MGC803 cells after 3 days by MTT assay", "conditions": "MGC-803, 72 h", "in_short": "as §1"}}, "data": [{"smiles": "C=C1c2c(C)nc(OC)c(C#N)c2N=CN1Cc1ccc(C)cc1", "values": [{"measurement": "IC50", "setting": "[1]", "result": 150, "unit": "nM"}, {"measurement": "IC50", "setting": "KB", "result": 480, "unit": "nM"}, {"measurement": "IC50", "setting": "MGC-803", "result": 590, "unit": "nM"}]}, {"smiles": "COc1nc(C)c2c(C)ncnc2c1C#N", "values": [{"measurement": "IC50", "setting": "KB", "result": "> 50000", "unit": "nM"}]}, {"smiles": "C=C1c2c(C)nc(OC)c(C#N)c2N=CN1CCCCCC", "values": [{"measurement": "IC50", "setting": "KB", "result": "> 50000", "unit": "nM"}]}, {"smiles": "C=C1c2c(C)nc(OC)c(C#N)c2N=CN1Cc1ccc(OC)cc1", "values": [{"measurement": "IC50", "setting": "[1]", "result": 180, "unit": "nM"}, {"measurement": "IC50", "setting": "KB", "result": 670, "unit": "nM"}, {"measurement": "IC50", "setting": "MGC-803", "result": 670, "unit": "nM"}]}, {"smiles": "C=C1c2c(C)nc(OC)c(C#N)c2N=CN1Cc1ccc(Cl)cc1", "values": [{"measurement": "IC50", "setting": "KB", "result": 20000, "unit": "nM"}]}, {"smiles": "C=C1c2c(C)nc(OC)c(C#N)c2N=CN1CCc1ccc(Cl)cc1", "values": [{"measurement": "IC50", "setting": "KB", "result": "> 50000", "unit": "nM"}]}, {"smiles": "C=C1c2c(C)nc(OC)c(C#N)c2N=CN1CC", "values": [{"measurement": "IC50", "setting": "KB", "result": "> 50000", "unit": "nM"}]}, {"smiles": "C=C1c2c(C)nc(OC)c(C#N)c2N=CN1Cc1ccccc1", "values": [{"measurement": "IC50", "setting": "KB", "result": "> 50000", "unit": "nM"}]}, {"smiles": "C=C1c2c(C)nc(OC)c(C#N)c2N=CN1CCC", "values": [{"measurement": "IC50", "setting": "KB", "result": "> 50000", "unit": "nM"}]}, {"smiles": "C=C1c2c(C)nc(OC)c(C#N)c2N=CN1Cc1cccc(C)c1", "values": [{"measurement": "IC50", "setting": "KB", "result": 37000, "unit": "nM"}]}, {"smiles": "C=C1c2c(C)nc(OC)c(C#N)c2N=CN1Cc1ccco1", "values": [{"measurement": "IC50", "setting": "KB", "result": "> 50000", "unit": "nM"}]}]}
